Experimental data published in ChEMBL document CHEMBL1131114 (J Med Chem, 1998).
pIC50: −log10 of the molar value.

Legend:
[1] = molecular target: Sodium-dependent dopamine transporter (Rattus norvegicus, UniProt P23977); experiment: Displacement of [3H]WIN-35428(0.5 nM) from Dopamine transporter
Summary of the method: (§1)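 IC50 is taken as inhibition of specific binding. Values are mean ± standard error of three or four experiments, with triplicate determinations at each concentration.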

[2] = molecular target: Norepinephrine transporter (Rattus norvegicus, UniProt Q9WTR4); experiment: Inhibition of [3H]nisoxetine (0.5 nM) binding to Noradrenaline transporter; summary of the method: as §1
[3] = molecular target: Sodium-dependent serotonin transporter (Rattus norvegicus, UniProt P31652); experiment: Inhibition of [3H]paroxetine (0.2 nM) binding to 5-HT transporter; summary of the method: as §1
Sequence of Sodium-dependent serotonin transporter (P31652 whole entry): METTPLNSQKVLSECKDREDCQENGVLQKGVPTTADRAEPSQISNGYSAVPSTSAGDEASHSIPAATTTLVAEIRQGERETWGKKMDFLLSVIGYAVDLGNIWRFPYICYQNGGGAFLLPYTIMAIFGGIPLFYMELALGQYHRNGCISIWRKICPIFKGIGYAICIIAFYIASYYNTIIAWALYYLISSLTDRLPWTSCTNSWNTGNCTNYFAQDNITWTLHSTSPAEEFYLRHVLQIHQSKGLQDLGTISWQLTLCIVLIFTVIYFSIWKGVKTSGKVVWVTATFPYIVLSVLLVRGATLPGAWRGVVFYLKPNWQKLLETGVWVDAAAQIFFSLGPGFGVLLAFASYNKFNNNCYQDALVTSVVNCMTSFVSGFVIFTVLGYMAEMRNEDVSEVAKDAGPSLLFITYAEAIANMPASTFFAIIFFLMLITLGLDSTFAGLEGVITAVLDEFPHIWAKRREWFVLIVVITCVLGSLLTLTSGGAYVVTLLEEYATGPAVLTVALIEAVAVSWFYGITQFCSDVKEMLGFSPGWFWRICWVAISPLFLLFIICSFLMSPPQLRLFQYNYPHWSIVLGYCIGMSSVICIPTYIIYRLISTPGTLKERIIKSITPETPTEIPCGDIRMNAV

Sequence of Sodium-dependent dopamine transporter (P23977 whole entry): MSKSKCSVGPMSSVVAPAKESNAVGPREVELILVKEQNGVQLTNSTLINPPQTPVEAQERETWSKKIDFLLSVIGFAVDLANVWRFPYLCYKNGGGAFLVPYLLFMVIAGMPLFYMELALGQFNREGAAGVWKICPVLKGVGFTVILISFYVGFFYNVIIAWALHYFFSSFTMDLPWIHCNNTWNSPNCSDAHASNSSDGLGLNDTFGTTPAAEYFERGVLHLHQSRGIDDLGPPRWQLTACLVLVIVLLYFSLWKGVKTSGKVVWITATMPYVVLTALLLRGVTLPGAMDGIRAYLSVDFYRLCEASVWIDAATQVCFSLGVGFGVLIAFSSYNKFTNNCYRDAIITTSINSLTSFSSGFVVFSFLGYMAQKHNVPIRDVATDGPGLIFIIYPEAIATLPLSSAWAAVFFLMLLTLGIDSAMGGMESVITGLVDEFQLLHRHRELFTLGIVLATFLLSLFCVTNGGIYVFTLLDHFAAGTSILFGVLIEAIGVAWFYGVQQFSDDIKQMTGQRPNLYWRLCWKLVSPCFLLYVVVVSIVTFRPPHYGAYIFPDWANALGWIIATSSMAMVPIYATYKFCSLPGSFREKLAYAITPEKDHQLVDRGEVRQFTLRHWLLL
Sequence of Norepinephrine transporter (Q9WTR4 whole entry): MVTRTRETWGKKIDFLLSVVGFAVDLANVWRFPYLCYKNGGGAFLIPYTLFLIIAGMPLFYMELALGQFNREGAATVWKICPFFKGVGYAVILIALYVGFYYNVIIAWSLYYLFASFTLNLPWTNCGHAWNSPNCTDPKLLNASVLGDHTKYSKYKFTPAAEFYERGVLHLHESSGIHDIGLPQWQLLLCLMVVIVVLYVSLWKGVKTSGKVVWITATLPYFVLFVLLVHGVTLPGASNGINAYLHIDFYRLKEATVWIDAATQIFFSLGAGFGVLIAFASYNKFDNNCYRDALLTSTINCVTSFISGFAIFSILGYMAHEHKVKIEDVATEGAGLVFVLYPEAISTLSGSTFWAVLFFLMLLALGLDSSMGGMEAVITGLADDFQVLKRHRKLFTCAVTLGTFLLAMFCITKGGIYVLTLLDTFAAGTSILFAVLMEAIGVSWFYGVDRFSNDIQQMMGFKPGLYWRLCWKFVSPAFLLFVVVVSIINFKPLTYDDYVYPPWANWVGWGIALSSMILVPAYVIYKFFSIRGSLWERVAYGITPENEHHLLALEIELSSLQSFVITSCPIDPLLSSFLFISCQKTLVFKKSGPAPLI

| SMILES | pIC50 [1] | pIC50 [2] | pIC50 [3] |
| --- | --- | --- | --- |
| Fc1ccc([C@@H]2CC3CCC(N3)[C@@H]2COc2ccc3c(c2)OCO3)cc1 (stereo partly specified) | 7.56 | 5.77 | 7.25 |
| Fc1ccc([C@H]2CC3CCC(N3)[C@@H]2COc2ccc3c(c2)OCO3)cc1 (stereo partly specified) | 6.85 | 5.60 | 7.05 |
| CN1C2CC[C@@H]1C[C@H](c1ccc(F)cc1)[C@H]2COc1ccc2c(c1)OCO2 | 6.76 | 4.58 | 7.28 |
| CN1C2CC[C@@H]1[C@H](COc1ccc3c(c1)OCO3)[C@H](c1ccc(F)cc1)C2 | 5.82 | 5.54 | 6.35 |
| CN1C2CC[C@@H]1[C@@H](COc1ccc3c(c1)OCO3)[C@H](c1ccc(F)cc1)C2 | 5.98 | 4.56 | 7.06 |
| CN1C2CC[C@@H]1C[C@H](c1ccc(F)cc1)[C@@H]2COc1ccc2c(c1)OCO2 | 6.51 | 5.28 | 6.53 |
| CN1C2CC[C@@H]1C[C@@H](c1ccc(F)cc1)[C@@H]2COc1ccc2c(c1)OCO2 | 8.52 | 6.91 | 6.37 |
| CN1C2CC[C@@H]1[C@@H](COc1ccc3c(c1)OCO3)[C@@H](c1ccc(F)cc1)C2 | 6.53 | 4.91 | 6.75 |
| Fc1ccc([C@H]2CC3CCC(N3)[C@H]2COc2ccc3c(c2)OCO3)cc1 (stereo in doubt; 4a) | 6.08 | 4.43 | 6.32 |
| Fc1ccc([C@@H]2CC3CCC(N3)[C@H]2COc2ccc3c(c2)OCO3)cc1 (stereo in doubt; 4c) | 8.41 | 7.84 | 8.25 |
| Fc1ccc([C@@H]2CC3CCC(N3)[C@H]2COc2ccc3c(c2)OCO3)cc1 (stereo in doubt; 4d) | 5.92 | 4.76 | 6.37 |
| Fc1ccc([C@H]2CC3CCC(N3)[C@H]2COc2ccc3c(c2)OCO3)cc1 (stereo in doubt; 4f) | 6.39 | 5.70 | 7.72 |
